Source: PubChem BioAssay
NTR1 ag: agonists of human neurotensin receptor NTR1 | P30989 | NTR1-U2OS beta-arrestin-GFP spot imaging, agonist mode | activation, % at 20 µM | 330,000 tested, 0.17% active | AID 493036;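 active = activation at or above 40% of the spot to cytoplasm intensity ratio, with at least 20 cells analyzed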
Target sequence (P30989 whole entry, looked up): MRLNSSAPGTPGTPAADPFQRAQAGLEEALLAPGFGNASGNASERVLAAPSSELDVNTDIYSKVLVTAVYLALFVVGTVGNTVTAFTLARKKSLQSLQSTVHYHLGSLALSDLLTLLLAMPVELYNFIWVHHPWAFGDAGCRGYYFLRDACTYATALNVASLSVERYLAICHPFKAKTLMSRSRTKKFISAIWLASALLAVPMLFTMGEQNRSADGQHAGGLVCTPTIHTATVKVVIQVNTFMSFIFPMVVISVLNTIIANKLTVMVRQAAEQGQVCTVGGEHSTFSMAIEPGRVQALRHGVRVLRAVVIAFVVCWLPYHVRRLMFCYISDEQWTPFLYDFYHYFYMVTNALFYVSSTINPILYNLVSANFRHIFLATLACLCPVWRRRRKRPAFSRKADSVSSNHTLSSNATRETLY
TAG inh: inhibitors of triacylglycerol accumulation | AID 651582 | 230,000 tested, 0.66% active | H9c2 cells, Nile Red lipid (TAG) fluorescence; cells loaded with 200 µM oleic acid | inhibition, % at 12.5 µM;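 active = pattern-corrected inhibition of lipid staining of at least 50% with the nuclear-stain viability signal not falling by more than 50%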
GRK2 inh: human GRK2 inhibition via aptamer displacement; P25098; bead flow cytometry, FAM-aptamer displacement from GRK2; inhibition of aptamer binding, % at 10 µM; 330,000 tested, 0.59% active; AID 488847;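 active = inhibition of aptamer binding above 40%, roughly 3 SD of noise, on plates passing a quality check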;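 note: median bead fluorescence of bound FAM aptamer so fluorescent compounds give negative values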
Lipid droplet: hepatic lipid droplet formation modulation; AML12 mouse hepatocytes, oleate lipid droplets, BODIPY imaging; inhibition, % at 6.5 µM; 240,000 tested, 0.4% active; AID 1656;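 active = lipid droplet intensity inhibited by at least 50%, with more than 500 cells counted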
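Material – AML12 mouse liver cells · Also added – oleate loading, 100 µM · Compound dosing – 6.5 µM single-point dosing · Times – overnight treatment with compound plus oleate · Measured by – fluorescence imaging, 20x objective, two fields per well · Read-out – percent inhibition of filter-corrected integrated lipid droplet intensity per well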
Arr AP2 block: human beta-arrestin and AP2 interaction inhibition. FITC-arrestin peptide / GST-AP2 beads, flow cytometry; AP2 beta2 appendage carries R879A mutation. inhibition, % at 10 µM. 340,000 tested, 0.31% active;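 active = inhibition above a set limit, near 3 SD of compounds lacking own fluorescence, cut at about 54% in these data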
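test system = AP2 appendage R879A on GSH beads | buffer or medium = PBS plus Tween 20 (0.05%) and BSA (0.1%) | incubation = 12 min plus 1 h, RT | detection = bead flow cytometry, FITC channel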
B2AR ag: activates human beta-2 adrenergic receptor causing internalization. P07550. Am2.2-beta2AR cells, FAP receptor internalization, flow cytometry. response, % (no concentration beside the values). 340,000 tested, 0.43% active. AID 504454;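 active = response above a set limit, near 3 SD of response in nonfluorescent compounds, cut at about 42% in these data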
Beta2AR ag CP1: activates human beta-2 adrenergic receptor; shares compounds with B2AR ag; Am2.2-beta2AR cells, FAP surface receptor, flow cytometry; hits give low values; percent response (surface receptor), % at 10 µM; 1,100 tested, 25% active; AID 540358;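 active = surface receptor percent response at or below 58%, roughly 3 SD from nonfluorescent compounds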
B2AR FAP counter: fluorescence artifact in beta-2AR agonist FAP counterscreen; shares compounds with B2AR ag; Am2.2 cells, FAP fluorogen flow cytometry; hits give low values; calls only at 10 µM; 1,100 tested, under 10 active; AID 588765;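 active = percent response below a set limit in fluorescence channel 1 and below 50% in channel 8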
Of the large screens only hits and unclear results are named; the others gave an inactive call (follow-up assays come after a bar, where shown). Sampled rows, rich in hits. Any-hit rate of the full collection: about 2%.

CN(C)CCn1cnc2c1c(=O)[nH]c(=O)n2Cc1ccccc1	none (no result: TAG inh)
CC1CCN(S(=O)(=O)c2ccc(C(=O)Nc3nnc(-c4ccco4)o3)cc2)CC1	B2AR ag 51 (no result: TAG inh) | Beta2AR ag CP1 inactive | B2AR FAP counter inactive
O=C(NC1CCCC1)c1ccc(COc2ccccc2Br)o1	none (no result: TAG inh)
Cn1nnnc1Sc1ncnc2scc(-c3ccc(Br)cc3)c12	TAG inh 57.6, B2AR ag 67.8 (no result: Lipid droplet) | Beta2AR ag CP1 32.4 | B2AR FAP counter inactive
Cc1ccc(Cn2c(=N)n(CC(=O)c3ccc([N+](=O)[O-])cc3)c3ccccc32)cc1	Lipid droplet inconclusive, B2AR ag 99.6 (no result: TAG inh) | Beta2AR ag CP1 23.1 | B2AR FAP counter active
O=C(OCCSCCOC(=O)C1CC=CCC1)C1CC=CCC1 (configuration not stated)	none (no result: NTR1 ag, GRK2 inh, Lipid droplet)
O=C1CCC(=O)N1c1nc2nc(-c3ccccc3)cc(=O)n2[nH]1	B2AR ag 42.8 | Beta2AR ag CP1 inactive | B2AR FAP counter inactive
O=C(Cn1nnc(-c2ccccc2)n1)Nc1ccccc1N1CCOCC1	none (no result: TAG inh) | Beta2AR ag CP1 43.3 | B2AR FAP counter inactive
Cn1c(=O)c2c(ncn2CC(=O)OCC(=O)NCc2ccc(F)cc2)n(C)c1=O	none (no result: NTR1 ag, GRK2 inh, Lipid droplet, Arr AP2 block, B2AR ag)
COc1ccc(N2C(=O)CS/C2=N\C(=S)Nc2ccccc2)cc1	none | Beta2AR ag CP1 inactive | B2AR FAP counter inactive
CCOc1ccc2nc(N3C(=O)CNC3=S)sc2c1	none (no result: GRK2 inh) | Beta2AR ag CP1 inactive | B2AR FAP counter inactive
O=C(Nc1cccc(-c2csc(Nc3ccc(Cl)cc3)n2)c1)c1ccccc1	none
Cc1ccc(C(=O)n2nc(-c3ccco3)nc2N)cc1	none (no result: Lipid droplet)
CCOc1ccnc2c1c(=O)n(Cc1cc(OC)cc(OC)c1)c(=O)n2C	none (no result: TAG inh)
N#Cc1ccc(-c2cccnc2)nc1SCc1ccc(Cl)cc1Cl	B2AR ag 51.7 (no result: Lipid droplet) | Beta2AR ag CP1 inactive | B2AR FAP counter inactive
C=CCn1c(SCc2ccc(F)cc2)nnc1-c1sc2nc(C)cc(C)c2c1N	B2AR ag 109 | Beta2AR ag CP1 28 | B2AR FAP counter inactive
CN(CCCN1CCOCC1)C(=O)c1cc(COc2cccc(C(F)(F)F)c2)on1	B2AR ag 51.9 (no result: TAG inh) | Beta2AR ag CP1 inactive | B2AR FAP counter inactive
OCC[C@@H]1C[C@H](O)[C@@H](O)[C@@]2(CCCO2)O1	none (no result: GRK2 inh, Lipid droplet)
O=C(c1ccc(OC2CCN(Cc3ccccc3C(F)(F)F)CC2)cc1)N1CCCCC1	none | Beta2AR ag CP1 inactive | B2AR FAP counter inactive
O=C(c1cc(-c2ccc(Cl)cc2)n(-c2ccc(Cl)c(Cl)c2)n1)N1CCOCC1	none
COc1ccc(C2=NOC(C(=O)O)C2)cc1 (configuration not stated)	none (no result: TAG inh)
COc1ccc(/[N+]([O-])=C/c2ccco2)cc1	none (no result: Lipid droplet)
CCOc1ccc2ccccc2c1/C=N\NC(=O)OC	none (no result: TAG inh)
O=C(CNC(=O)c1ccc(Br)o1)Nc1cccc(S(=O)(=O)N2CCCC2)c1	none (no result: Lipid droplet)
O=c1cc(-c2ccccc2)oc2cccc(O)c12	none (no result: NTR1 ag, TAG inh, GRK2 inh, Lipid droplet)
O=c1cc(N2CCOCC2)[nH]c(=O)n1C1CCCCC1	none (no result: Lipid droplet)
O=C(Nc1nc(-c2ccco2)cs1)c1ccccc1	B2AR ag 43.5 (no result: Lipid droplet) | Beta2AR ag CP1 inactive | B2AR FAP counter inactive
COc1ccccc1Nc1nc(NCc2ccco2)c2ccccc2n1	none | Beta2AR ag CP1 inactive | B2AR FAP counter inactive
CCOC(=O)CSc1nnc(CNc2ccc(Cl)cc2)n1-c1ccccc1	B2AR ag 107.9 (no result: TAG inh, Lipid droplet) | Beta2AR ag CP1 inactive | B2AR FAP counter inactive
